Laboratory results taken from ChEMBL document CHEMBL2331343 (Bioorg Med Chem, 2013).
Calls of active or inactive are those of the source. The calls are words filed in the database; no cut-off is given here.

Tests used:
[1] = target: T1, 5-hydroxytryptamine receptor 1A (Homo sapiens, UniProt P08908); test: Displacement of [3H]8-OH-DPAT from 5-HT1A receptor (unknown origin) expressed in HEK293 cells by liquid scintillation counter; type: cell-based
T1 sequence (P08908 whole entry): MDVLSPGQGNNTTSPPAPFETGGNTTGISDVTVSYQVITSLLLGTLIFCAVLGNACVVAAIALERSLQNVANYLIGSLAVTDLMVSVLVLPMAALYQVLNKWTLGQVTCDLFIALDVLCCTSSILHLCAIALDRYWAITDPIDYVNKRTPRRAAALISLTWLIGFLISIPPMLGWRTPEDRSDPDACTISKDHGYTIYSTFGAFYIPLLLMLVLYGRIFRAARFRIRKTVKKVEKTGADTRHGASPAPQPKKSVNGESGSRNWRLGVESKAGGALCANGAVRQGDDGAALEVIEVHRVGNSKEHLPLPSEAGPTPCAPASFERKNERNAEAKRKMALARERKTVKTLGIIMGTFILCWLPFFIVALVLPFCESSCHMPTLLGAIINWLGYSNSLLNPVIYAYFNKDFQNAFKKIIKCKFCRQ

[2] = target: T2, D(1A) dopamine receptor (Homo sapiens, UniProt P21728); test: Agonist activity at dopamine D1 receptor (unknown origin) expressed in HEK293 cells assessed as stimulation of [35S]GTPgammaS binding by scintillation proximity assay; type: functional, cell-based
[3] = tested on: Rattus norvegicus; test: Effect on baseline startle reactivity in Sprague-Dawley rat schizophrenia model at 5 mg/kg, ip administered 10 mins prior testing monitored for 5 mins; type: ADME, organism-based; set-up: dose 5 mg/kg, route intraperitoneal; conditions: in vivo
Summary of the method: (§1)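 Male Sprague-Dawley rats were pretreated ip with saline or compound 10 min before PCP (5 mg/kg, ip). Acoustic startle was tested 5 min after PCP, following 3 min acclimation: 40 ms, 120 dB pulse with prepulse trials, 74 dB background, 15–25 s intertrial interval, session about 20 min. %PPI = [1 − (prepulse+pulse)/(pulse alone)]×100. Startle = mean of pulse-alone trials, first 3 excluded.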

[4] = tested on: Rattus norvegicus; test: Antipsychotic activity in Sprague-Dawley rat schizophrenia model assessed as inhibition of PCP-induced hyperlocomotion at 2.5 mg/kg, ip administered 10 mins prior testing […]; type: functional, organism-based; set-up: dose 2.5 mg/kg
[5] = tested on: Rattus norvegicus; test: Antipsychotic activity in Sprague-Dawley rat schizophrenia model assessed as inhibition of PCP-induced prepulse inhibition at 5 mg/kg, ip administered 10 mins prior testing monitored for 5 mins; type: functional, organism-based; set-up: dose 5 mg/kg; summary of the method: as §1
[6] = target: T2, D(1A) dopamine receptor; test: Displacement of [3H]SCH23390 from dopamine D1 receptor (unknown origin) expressed in human HEK293 cells by liquid scintillation counter; type: cell-based
Summary of the method: (§2)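 Stably transfected HEK293T D1 membranes, […], duplicate incubation 50 min at 30 °C with [3H]SCH23390 in 50 mM Tris, 4 mM MgCl2, pH 7.4. Nonspecific binding with 10 μM SCH23390. GF/B filtration, scintillation counting.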

[7] = target: T2, D(1A) dopamine receptor; test: Inhibition of [3H]SCH23390 binding to dopamine D1 receptor (unknown origin) expressed in human HEK293 cells at 10 uM by liquid scintillation counter relative to control; type: cell-based; summary of the method: as §2
[8] = target: T3, 5-hydroxytryptamine receptor 1A (Homo sapiens) (UniProt P08908); test: Inhibition of [3H]8-OH-DPAT binding to 5-HT1A receptor (unknown origin) expressed in HEK293 cells at 10 uM by liquid scintillation counter relative to control; type: cell-based
T3 sequence (whole entry): T1 sequence (P08908 whole entry)
Summary of the method: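 Membranes of HEK293T stably transfected with 5-HT1A, […], incubated in duplicate 50 min at 30 °C with [3H]8-OH-DPAT in 50 mM Tris, 4 mM MgCl2, pH 7.4. Nonspecific binding with 10 μM WAY100635. Filtration on GF/B, cold Tris/EDTA wash, scintillation counting.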

[9] = target: T1, 5-hydroxytryptamine receptor 1A; test: (§3) Agonist activity at 5-HT1A receptor (unknown origin) expressed in HEK293 cells assessed as […] of [35S]GTPgammaS binding by scintillation proximity assay; type: functional, cell-based
[10] = target: T3, 5-hydroxytryptamine receptor 1A (Homo sapiens); test: as §3; type: functional, cell-based
[11] = target: 5-hydroxytryptamine receptor 2A (Homo sapiens, UniProt P28223); test: Inhibition of [3H]Ketanserin binding to 5-HT2A receptor (unknown origin) expressed in HEK293 cells at 10 uM by liquid scintillation counter relative to control; type: cell-based
Summary of the method: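 Membranes of HEK293T stably transfected with 5-HT2A, […], incubated in duplicate 15 min at 37 °C with [3H]ketanserin in 50 mM Tris, 4 mM MgCl2, pH 7.4. […] GF/B filtration, cold wash, scintillation counting.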

[12] = target: T4, D(2) dopamine receptor (Homo sapiens, UniProt P14416); conditions: HEK293, at 10 µM
[13] = tested on: Rattus norvegicus; test: In vivo agonist activity at 5-HT1A receptor in WAY100635 pre-treated Sprague-Dawley rat DA neuron assessed as increase in firing rate at 1 mg/kg, iv; type: functional, organism-based; set-up: dose 1 mg/kg
Summary of the method: (§4)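 Anesthetized (chloral hydrate) Sprague-Dawley rats given raclopride, then WAY100635 before compound 1 mg/kg. VTA DA neuron single-unit firing rate and bursts analysed every 10 s as % of post-raclopride baseline. n = 5, paired t-test.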

[14] = target: T4, D(2) dopamine receptor
[15] = tested on: Rattus norvegicus; test: In vivo agonist activity at 5-HT1A receptor in Sprague-Dawley rat DA neuron assessed as increase in bursts at 1 mg/kg, iv in presence of WAY100635; type: functional, organism-based; set-up: dose 1 mg/kg
Summary of the method: (§5)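 VTA DA neuron single-unit recording in chloral hydrate-anesthetized Sprague-Dawley rats after raclopride 0.1 mg/kg. Compound 1 mg/kg was followed by WAY100635 1.0 mg/kg. Firing rate and bursting were analysed in 10 s bins relative to the post-raclopride baseline.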

[16] = tested on: Rattus norvegicus; test: Antipsychotic activity in ip dosed Sprague-Dawley rat schizophrenia model assessed as inhibition of PCP-induced hyperlocomotion administered 10 mins prior testing monitored for 5 mins; type: functional, organism-based
Summary of the method: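 Male Sprague-Dawley rats (230–280 g) given saline or compound ip 10 min before PCP 5 mg/kg. Starting 5 min after PCP, rats were video-tracked in a 40×40×45 cm open field for 30 min. Total distance recorded; n = 6–12 per group; one-way ANOVA with Tamhane post hoc test.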

[17] = target: T2, D(1A) dopamine receptor; test: Antagonist activity at dopamine D1 receptor (unknown origin) expressed in HEK293 cells assessed as inhibition of [35S]GTPgammaS binding by scintillation proximity assay; type: functional, cell-based
[18] = tested on: Rattus norvegicus; test: In vivo agonist activity at 5-HT1A receptor in Sprague-Dawley rat DA neuron assessed as increase in firing rate at 1 mg/kg, iv; type: functional
Summary of the method: (§6)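 Male Sprague-Dawley rats under chloral hydrate anesthesia (400 mg/kg ip) at 37 °C. Single-unit recording of VTA DA neurons by glass microelectrode. Raclopride 0.1 mg/kg given first, then compound 1 mg/kg. Firing rate and bursts analysed every 10 s as % of post-raclopride baseline. n = 5, paired t-test.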

[19] = tested on: Rattus norvegicus; test: Effect on prepulse inhibition in Sprague-Dawley rat schizophrenia model at 5 mg/kg, ip administered 10 mins prior testing monitored for 5 mins; type: ADME, organism-based; set-up: dose 5 mg/kg, route intraperitoneal; conditions: in vivo; summary of the method: as §1
[20] = tested on: Rattus norvegicus; test: In vivo agonist activity at 5-HT1A receptor in Sprague-Dawley rat DA neuron assessed as increase in firing rate at 1 mg/kg, iv in presence of WAY100635; type: functional, organism-based; set-up: dose 1 mg/kg; summary of the method: as §5
[21] = tested on: Rattus norvegicus; test: In vivo agonist activity at 5-HT1A receptor in Sprague-Dawley rat DA neuron assessed as increase in bursts at 1 mg/kg, iv; type: functional, organism-based; set-up: dose 1 mg/kg; summary of the method: as §6
[22] = tested on: Rattus norvegicus; test: In vivo agonist activity at 5-HT1A receptor in WAY100635 pre-treated Sprague-Dawley rat DA neuron assessed as increase in bursts at 1 mg/kg, iv; type: functional, organism-based; set-up: dose 1 mg/kg; summary of the method: as §4
[23] = tested on: Rattus norvegicus; test: Antipsychotic activity in Sprague-Dawley rat schizophrenia model assessed as effect on 120 db noise-induced absolute acoustic startle responses at 5 mg/kg, ip administered 10 mins prior testing monitored for 5 mins; type: functional, organism-based; set-up: dose 5 mg/kg; summary of the method: as §1
[24] = target: T4, D(2) dopamine receptor; test: Displacement of [3H]spiperone from dopamine D2 receptor (unknown origin) expressed in human HEK293 cells by liquid scintillation counter; type: cell-based
[25] = tested on: Rattus norvegicus; test: Antipsychotic activity in Sprague-Dawley rat schizophrenia model assessed as inhibition of PCP-induced hyperlocomotion at 10 mg/kg, ip administered 10 mins prior testing […]; type: functional, organism-based; set-up: dose 10 mg/kg
[26] = tested on: Rattus norvegicus; test: Antipsychotic activity in Sprague-Dawley rat schizophrenia model assessed as inhibition of PCP-induced prepulse inhibition at 10 mg/kg, ip administered 10 mins prior testing monitored for 5 mins; type: functional, organism-based; set-up: dose 10 mg/kg; summary of the method: as §1

T4 sequence (P14416 whole entry): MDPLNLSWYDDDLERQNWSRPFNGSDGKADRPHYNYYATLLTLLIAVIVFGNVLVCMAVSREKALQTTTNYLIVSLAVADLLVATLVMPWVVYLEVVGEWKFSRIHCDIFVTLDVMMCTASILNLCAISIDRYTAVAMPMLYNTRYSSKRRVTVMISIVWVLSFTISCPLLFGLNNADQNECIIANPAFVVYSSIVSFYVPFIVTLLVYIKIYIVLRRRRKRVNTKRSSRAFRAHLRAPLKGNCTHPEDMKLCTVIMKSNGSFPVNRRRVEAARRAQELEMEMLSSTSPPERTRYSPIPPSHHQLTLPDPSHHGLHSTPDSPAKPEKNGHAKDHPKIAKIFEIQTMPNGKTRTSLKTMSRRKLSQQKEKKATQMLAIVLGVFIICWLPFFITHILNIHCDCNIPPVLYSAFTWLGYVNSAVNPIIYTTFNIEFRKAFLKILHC
T2 sequence (P21728 whole entry): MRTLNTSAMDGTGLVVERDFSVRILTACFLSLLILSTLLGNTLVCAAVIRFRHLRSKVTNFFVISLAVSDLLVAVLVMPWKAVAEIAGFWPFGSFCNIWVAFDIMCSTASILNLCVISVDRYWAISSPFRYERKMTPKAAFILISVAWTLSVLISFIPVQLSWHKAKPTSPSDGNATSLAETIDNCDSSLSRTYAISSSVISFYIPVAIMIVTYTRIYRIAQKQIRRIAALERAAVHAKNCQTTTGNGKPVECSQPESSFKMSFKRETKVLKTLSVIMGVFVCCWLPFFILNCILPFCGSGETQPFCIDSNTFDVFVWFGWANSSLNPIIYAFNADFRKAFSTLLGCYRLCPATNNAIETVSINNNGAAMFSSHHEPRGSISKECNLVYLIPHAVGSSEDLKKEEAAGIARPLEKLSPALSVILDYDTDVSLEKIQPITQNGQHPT
Sequence of 5-hydroxytryptamine receptor 2A (P28223 whole entry): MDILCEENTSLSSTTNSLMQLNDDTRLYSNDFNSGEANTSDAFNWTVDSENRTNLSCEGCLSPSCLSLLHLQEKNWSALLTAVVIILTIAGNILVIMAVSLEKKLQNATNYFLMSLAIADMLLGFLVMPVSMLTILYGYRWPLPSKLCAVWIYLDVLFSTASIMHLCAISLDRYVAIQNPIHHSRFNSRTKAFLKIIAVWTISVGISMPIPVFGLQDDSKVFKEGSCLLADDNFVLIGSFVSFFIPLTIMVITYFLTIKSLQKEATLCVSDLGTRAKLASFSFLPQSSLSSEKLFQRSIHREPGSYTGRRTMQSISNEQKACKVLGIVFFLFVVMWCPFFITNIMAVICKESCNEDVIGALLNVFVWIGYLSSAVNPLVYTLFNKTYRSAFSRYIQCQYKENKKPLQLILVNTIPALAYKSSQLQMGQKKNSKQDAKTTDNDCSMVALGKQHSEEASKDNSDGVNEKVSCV

| Ki [1] | EC50 [2] | Ki [6] | inhibition [7] | inhibition [8] | EC50 [9] | Emax [10] | inhibition [11] | inhibition [12] | IC50 [14] | IC50 [17] | Ki [24] | SMILES | Activity [3] | inhibition [5] | inhibition [16] | Activity [23] | further results |
| --- | --- | --- | --- | --- | --- | --- | --- | --- | --- | --- | --- | --- | --- | --- | --- | --- | --- |
| 149 nM | 1350 nM | 50 nM | 98.8% | 97.4% | 190 nM | 156% | 68.8% | 88.8% | 18700 nM | 21300 nM | 305 nM | COc1cc2c(cc1OC)[C@@H]1Cc3ccc(O)c(OC)c3CN1CC2 | Non-toxic | Active | Dose-dependent effect | inactive | inhibition [4]: Active; Activity [13]: inactive; Activity [15]: inactive; Activity [18]: 128.3%; Activity [19]: Non-toxic; Activity [20]: inactive; Activity [21]: Active; Activity [22]: inactive |
| 908 nM | 16000 nM | 6.3 nM | 99.7% | 95.7% | 13500 nM | 80.7% | 73.6% | 92.8% | 1000 nM | 17400 nM | 145 nM | COc1c(O)ccc2c1CN1CCc3cc4c(cc3[C@@H]1C2)OCO4 | Non-toxic | Active | Dose-dependent effect | inactive | inhibition [25]: Active; inhibition [26]: Active |
